# Laboratory results reported in ChEMBL document CHEMBL4406880, “Design, synthesis, and bioactivity of dihydropyrimidine derivatives as kinesin spindle protein inhibitors” (Bioorg Med Chem, 2019).
# Key:
# Type in all cases: functional
# [1] = system: CCRF-CEM; test: Growth inhibition of human CCRF-CEM cells assessed as growth percentage at 10 uM incubated for 48 hrs by sulforhodamine B assay relative to control; conditions: read-out: Activity
# In short: (§1)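 NCI-60 one-dose screen: cells in RPMI 1640 with 5% FBS and 2 mM L-glutamine, plated at 5,000–40,000 cells/well and preincubated 24 h at 37 °C, 5% CO2. Compound is added from a DMSO stock to a final 10 µM and incubated 48 h. Cells are TCA-fixed and stained with sulforhodamine B, read at 515 nm. Output is % growth versus untreated control, with a time-zero plate.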
# [2] = system: SR; test: Growth inhibition of human SR cells assessed as growth percentage at 10 uM incubated for 48 hrs by sulforhodamine B assay relative to control; conditions: read-out: Activity
# In short: (§2)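 NCI-60 single-dose screen. Cells were grown in RPMI 1640 with 5% FBS and 2 mM L-glutamine and plated at 5,000–40,000 cells/well. After an overnight preincubation at 37 °C in 5% CO2, compound was added at a final 10 µM from a DMSO stock, with DMSO/PBS controls. After 48 h, cells were TCA-fixed and stained with 0.4% SRB, and absorbance was read at 515 nm. Growth is given as a percentage of untreated control.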
# [3] = system: RPMI-8226; test: Growth inhibition of human RPMI8226 cells assessed as growth percentage at 10 uM incubated for 48 hrs by sulforhodamine B assay relative to control; conditions: RPMI-8226, 48 h, read-out: Activity; in short: as §2
# [4] = system: MOLT-4; test: Growth inhibition of human MOLT4 cells assessed as growth percentage at 10 uM incubated for 48 hrs by sulforhodamine B assay relative to control; conditions: MOLT-4, 48 h, read-out: Activity
# In short: (§3)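 NCI-60 one-dose screen. Cells in RPMI 1640 with 5% FBS and 2 mM L-glutamine, seeded at 5,000–40,000 cells/well according to doubling time, and preincubated overnight at 37 °C, 5% CO2. A time-zero plate was TCA-fixed at drug addition. Compound from DMSO stock, final 10 µM, 48 h; DMSO vehicle controls. Fixation with TCA, 10% final (16% for suspension cells). SRB stain, Tris solubilization, A515. Result given as % growth versus untreated cells.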
# [5] = system: EKVX; test: Growth inhibition of human EKVX cells assessed as growth percentage at 10 uM incubated for 48 hrs by sulforhodamine B assay relative to control; conditions: read-out: Activity; in short: as §1
# [6] = system: HOP-62; test: Growth inhibition of human HOP62 cells assessed as growth percentage at 10 uM incubated for 48 hrs by sulforhodamine B assay relative to control; conditions: HOP-62, 48 h, read-out: Activity; in short: as §3
# [7] = system: NCI-H226; test: Growth inhibition of human NCI-H226 cells assessed as growth percentage at 10 uM incubated for 48 hrs by sulforhodamine B assay relative to control; conditions: NCI-H226, 48 h, read-out: Activity; in short: as §3
# [8] = system: NCI-H322M; test: Growth inhibition of human NCI-H322M cells assessed as growth percentage at 10 uM incubated for 48 hrs by sulforhodamine B assay relative to control; conditions: read-out: Activity; in short: as §3
# [9] = system: NCI-H460; test: Growth inhibition of human NCI-H460 cells assessed as growth percentage at 10 uM incubated for 48 hrs by sulforhodamine B assay relative to control; conditions: NCI-H460, 48 h, read-out: Activity; in short: as §3
# [10] = system: NCI-H522; test: Growth inhibition of human NCI-H522 cells assessed as growth percentage at 10 uM incubated for 48 hrs by sulforhodamine B assay relative to control; conditions: NCI-H522, 48 h, read-out: Activity; in short: as §3
# [11] = system: SF-539; test: Growth inhibition of human SF539 cells assessed as growth percentage at 10 uM incubated for 48 hrs by sulforhodamine B assay relative to control; conditions: SF-539, 48 h, read-out: Activity; in short: as §2
# [12] = system: SNB-19; test: Growth inhibition of human SNB19 cells assessed as growth percentage at 10 uM incubated for 48 hrs by sulforhodamine B assay relative to control; conditions: SNB-19, 48 h, read-out: Activity; in short: as §2
# [13] = system: SNB-75; test: Growth inhibition of human SNB75 cells assessed as growth percentage at 10 uM incubated for 48 hrs by sulforhodamine B assay relative to control; conditions: SNB-75, 48 h, read-out: Activity; in short: as §2
# [14] = system: M14; test: Growth inhibition of human M14 cells assessed as growth percentage at 10 uM incubated for 48 hrs by sulforhodamine B assay relative to control; conditions: M14, 48 h, read-out: Activity; in short: as §3
# [15] = system: MDA-MB-435; test: Growth inhibition of human MDA-MB-435 cells assessed as growth percentage at 10 uM incubated for 48 hrs by sulforhodamine B assay relative to control; conditions: MDA-MB-435, 48 h, read-out: Activity; in short: as §3
# [16] = system: IGROV-1; test: Growth inhibition of human IGROV1 cells assessed as growth percentage at 10 uM incubated for 48 hrs by sulforhodamine B assay relative to control; conditions: IGROV-1, 48 h, read-out: Activity; in short: as §3
# [17] = system: SK-OV-3; test: Growth inhibition of human SKOV3 cells assessed as growth percentage at 10 uM incubated for 48 hrs by sulforhodamine B assay relative to control; conditions: SK-OV-3, 48 h, read-out: Activity; in short: as §2
# [18] = system: 786-0; test: Growth inhibition of human 786-0 cells assessed as growth percentage at 10 uM incubated for 48 hrs by sulforhodamine B assay relative to control; conditions: 786-0, 48 h, read-out: Activity; in short: as §1
# [19] = system: ACHN; test: Growth inhibition of human ACHN cells assessed as growth percentage at 10 uM incubated for 48 hrs by sulforhodamine B assay relative to control; conditions: read-out: Activity; in short: as §1
# [20] = system: TK-10; test: Growth inhibition of human TK10 cells assessed as growth percentage at 10 uM incubated for 48 hrs by sulforhodamine B assay relative to control; conditions: TK-10, 48 h, read-out: Activity; in short: as §2
# [21] = system: UO-31; test: Growth inhibition of human UO31 cells assessed as growth percentage at 10 uM incubated for 48 hrs by sulforhodamine B assay relative to control; conditions: UO-31, 48 h, read-out: Activity; in short: as §2
# [22] = system: PC-3; test: Growth inhibition of human PC3 cells assessed as growth percentage at 10 uM incubated for 48 hrs by sulforhodamine B assay relative to control; conditions: PC-3, 48 h, read-out: Activity; in short: as §2
# [23] = system: MCF7; test: Growth inhibition of human MCF7 cells assessed as growth percentage at 10 uM incubated for 48 hrs by sulforhodamine B assay relative to control; conditions: MCF7, 48 h, read-out: Activity; in short: as §3
# [24] = system: Hs-578T; test: Growth inhibition of human Hs 578T cells assessed as growth percentage at 10 uM incubated for 48 hrs by sulforhodamine B assay relative to control; conditions: read-out: Activity; in short: as §3
# [25] = system: BT-549; test: Growth inhibition of human BT549 cells assessed as growth percentage at 10 uM incubated for 48 hrs by sulforhodamine B assay relative to control; conditions: BT-549, 48 h, read-out: Activity; in short: as §1
# [26] = system: T47D; test: Growth inhibition of human T47D cells assessed as growth percentage at 10 uM incubated for 48 hrs by sulforhodamine B assay relative to control; conditions: read-out: Activity; in short: as §2
# [27] = system: MDA-MB-468; test: Growth inhibition of human MDA-MB-468 cells assessed as growth percentage at 10 uM incubated for 48 hrs by sulforhodamine B assay relative to control; conditions: MDA-MB-468, 48 h, read-out: Activity; in short: as §3
structure (smiles),measurement,setting,value
CC1=C(C(=O)OCC(C)C)C(c2ccc3c(c2)OCO3)NC(=S)N1 (racemic),growth at 10 µM,[1],101%
same,growth at 10 µM,[2],104%
same,growth at 10 µM,[3],84%
same,growth at 10 µM,[4],89.1%
same,growth at 10 µM,[5],104%
same,growth at 10 µM,[6],121%
same,growth at 10 µM,[7],97.1%
same,growth at 10 µM,[8],117%
same,growth at 10 µM,[9],110%
same,growth at 10 µM,[10],82.2%
same,growth at 10 µM,[11],109%
same,growth at 10 µM,[12],103%
same,growth at 10 µM,[13],94.1%
same,growth at 10 µM,[14],120%
same,growth at 10 µM,[15],103%
same,growth at 10 µM,[16],97.9%
same,growth at 10 µM,[17],106%
same,growth at 10 µM,[18],104%
same,growth at 10 µM,[19],98.5%
same,growth at 10 µM,[20],101%
same,growth at 10 µM,[21],89.4%
same,growth at 10 µM,[22],84.4%
same,growth at 10 µM,[23],98.6%
same,growth at 10 µM,[24],101%
same,growth at 10 µM,[25],95%
same,growth at 10 µM,[26],81.9%
same,growth at 10 µM,[27],94.6%
CC1=C(C(=O)OC(C)C)C(c2ccc3c(c2)OCO3)NC(=S)N1 (racemic),growth at 10 µM,[1],105%
same,growth at 10 µM,[2],103%
same,growth at 10 µM,[3],87.7%
same,growth at 10 µM,[4],110%
same,growth at 10 µM,[5],94.4%
same,growth at 10 µM,[6],119%
same,growth at 10 µM,[7],84.1%
same,growth at 10 µM,[8],108%
same,growth at 10 µM,[9],110%
same,growth at 10 µM,[10],86.4%
same,growth at 10 µM,[11],98.9%
same,growth at 10 µM,[12],95.5%
same,growth at 10 µM,[13],95.2%
same,growth at 10 µM,[14],99%
same,growth at 10 µM,[15],106%
same,growth at 10 µM,[16],99.9%
same,growth at 10 µM,[17],105%
same,growth at 10 µM,[18],104%
same,growth at 10 µM,[19],99.3%
same,growth at 10 µM,[20],98%
same,growth at 10 µM,[21],84.5%
same,growth at 10 µM,[22],86%
same,growth at 10 µM,[23],98.7%
same,growth at 10 µM,[24],97.3%
same,growth at 10 µM,[25],96%
same,growth at 10 µM,[26],91.4%
same,growth at 10 µM,[27],115%
CC(=O)C1=C(C)NC(=O)NC1c1ccc2c(c1)OCO2 (racemic),growth at 10 µM,[1],98.5%
same,growth at 10 µM,[2],108%
same,growth at 10 µM,[3],103%
same,growth at 10 µM,[4],103%
same,growth at 10 µM,[5],101%
same,growth at 10 µM,[6],103%
same,growth at 10 µM,[7],99.6%
same,growth at 10 µM,[8],104%
same,growth at 10 µM,[9],114%
same,growth at 10 µM,[10],91.1%
same,growth at 10 µM,[11],102%
same,growth at 10 µM,[12],95.4%
same,growth at 10 µM,[13],94.1%
same,growth at 10 µM,[14],104%
same,growth at 10 µM,[15],105%
same,growth at 10 µM,[16],103%
same,growth at 10 µM,[17],103%
same,growth at 10 µM,[18],105%
same,growth at 10 µM,[19],108%
same,growth at 10 µM,[20],103%
same,growth at 10 µM,[21],83.4%
same,growth at 10 µM,[22],99%
same,growth at 10 µM,[23],96.9%
same,growth at 10 µM,[24],111%
same,growth at 10 µM,[25],112%
same,growth at 10 µM,[26],91.8%
same,growth at 10 µM,[27],105%
CC1=C(C(=O)OCC(C)C)C(c2ccc3c(c2)OCO3)NC(=O)N1 (racemic),growth at 10 µM,[1],104%
same,growth at 10 µM,[2],108%
same,growth at 10 µM,[3],99.9%
same,growth at 10 µM,[4],109%
same,growth at 10 µM,[5],95.5%
same,growth at 10 µM,[6],114%
same,growth at 10 µM,[7],93.1%
same,growth at 10 µM,[8],115%
same,growth at 10 µM,[9],113%
same,growth at 10 µM,[10],91.1%
same,growth at 10 µM,[11],104%
same,growth at 10 µM,[12],107%
same,growth at 10 µM,[13],100%
same,growth at 10 µM,[14],105%
same,growth at 10 µM,[15],109%
same,growth at 10 µM,[16],94.8%
same,growth at 10 µM,[17],108%
same,growth at 10 µM,[18],104%
same,growth at 10 µM,[19],105%
same,growth at 10 µM,[20],99.4%
same,growth at 10 µM,[21],84.8%
same,growth at 10 µM,[22],92.2%
same,growth at 10 µM,[23],101%
same,growth at 10 µM,[24],118%
same,growth at 10 µM,[25],99.4%
same,growth at 10 µM,[26],97.5%
same,growth at 10 µM,[27],100%
